Source: ChEMBL document CHEMBL1125464, “1,3,6-trisubstituted indoles as peptidoleukotriene antagonists: benefits of a second, polar, pyrrole substituent” (J Med Chem, 1992)

Legend:
Cavia porcellus [1] = organism: Cavia porcellus; test: Dissociation constant on guinea pig tracheal spirals utilizing LTE4 as agonist; conditions: Trachea
Cavia porcellus [2] = test: Protection of conscious guinea pig lung function was determined by comparison of time required for the challenged animals to exhibit labored abdominal breathing after oral dose of 3 uM/kg; assay type: functional
Outline: (§1)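 Conscious guinea pigs pretreated with indomethacin (10 mg/kg ip) and propranolol (5 mg/kg ip). Compound in PEG400 (<10% v/v)/PBS given orally 180 min before a challenge of up to 5 min with aerosolized 60 uM LTD4. Time to abdominal dyspnea scored blind. % protection is taken against vehicle controls; no end point by 300 s counts as 100%. Unpaired t test.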

Cavia porcellus [3] = organism: Cavia porcellus; test: Inhibition of LTE4 (8 nM) induced contraction of guinea pig tracheal spirals at a concentration of 3.3 uM; assay type: functional, Trachea
Outline: (§2)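 Paired tracheal spirals at 37 °C in Krebs gassed with 95% O2/5% CO2 under 2 g tension, given repeated LTE4 challenges of 10 min. Compound or vehicle added 10 min before a third challenge. % inhibition = (2nd − 3rd response)/2nd × 100, corrected by subtracting the vehicle value. Paired t test, n ≥ 4.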

[4] = Negative logarithm of the molar dissociation constant; assay type: ADME
Outline: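 Paired guinea pig tracheal spirals at 37 °C in Krebs gassed with 95% O2/5% CO2, 2 g resting tension. Responses expressed relative to 30 uM carbachol. Antagonist or vehicle preincubated 30 min, then cumulative LTE4 concentration-response curves, one per tissue. EC50 by linear regression; KB = [antagonist]/(dose ratio − 1), per Furchgott.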

Cavia porcellus [5] = organism: Cavia porcellus; test: Inhibition of LTE4 (8 nM) induced contraction of guinea pig tracheal spirals at a concentration of 0.1 uM; assay type: functional, Trachea
Outline: as §2

Cavia porcellus [6] = organism: Cavia porcellus; test: Compound was evaluated for the displacement of [3H]LTD4 on guinea pig lung parenchymal membranes; design: species or system Lung parenchyma
Outline: (§3)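 Membranes from perfused lungs of male Hartley guinea pigs (300-400 g) in PIPES pH 7.5 with 10 mM CaCl2, 10 mM MgCl2, 2 mM cysteine and 2 mM glycine. 1 nM 3H-LTD4 at 22 °C for 30 min; nonspecific binding with 2 uM LTD4. Filtration, then scintillation counting. IC50 by nonlinear least squares, Ki by Cheng-Prusoff; mean of two experiments in duplicate.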

Cavia porcellus [7] = organism: Cavia porcellus; test: Inhibition of LTE4 (8 nM) induced contraction of guinea pig tracheal spirals at a concentration of 10 nM; assay type: functional, Trachea
Outline: as §2

Cavia porcellus [8] = organism: Cavia porcellus; test: Inhibition constant for the displacement of [3H]LTD4 on guinea pig lung parenchymal membranes; design: species or system Lung parenchyma
Outline: as §3

Cavia porcellus [9] = organism: Cavia porcellus; test: Inhibition of LTE4 (8 nM) induced contraction of guinea pig tracheal spirals at a concentration of 100 nM; assay type: functional, Trachea
Outline: as §2

Cavia porcellus [10] = organism: Cavia porcellus; test: Inhibition of LTE4 (8 nM) induced contraction of guinea pig tracheal spirals at a concentration of 10 uM; assay type: functional, Trachea
Outline: as §2

Cavia porcellus [11] = test: Protection of conscious guinea pig lung function was determined by comparison of time required for the challenged animals to exhibit labored abdominal breathing after oral dose of 10 uM/kg; assay type: functional
Outline: as §1

Cavia porcellus [12] = test: Protection of conscious guinea pig lung function was determined by comparison of time required for the challenged animals to exhibit labored abdominal breathing after oral dose of 1 uM/kg; assay type: functional
Outline: as §1

Cavia porcellus [13] = test: Protection of conscious guinea pig lung function was determined by comparison of time required for the challenged animals to exhibit labored abdominal breathing after oral dose of 30 uM/kg; assay type: functional
Outline: as §1

Cavia porcellus [14] = organism: Cavia porcellus; test: Inhibition of LTE4 (8 nM) induced contraction of guinea pig tracheal spirals at a concentration of 3.3 uM; NS=not statistically significant; assay type: functional; conditions: Trachea
Outline: as §2

Cavia porcellus [15] = organism: Cavia porcellus; test: Inhibition of LTE4 (8 nM) induced contraction of guinea pig tracheal spirals at a concentration of 0.33 uM; assay type: functional, Trachea
Outline: as §2

## COc1cc(C(=O)NS(=O)(=O)c2ccccc2)ccc1Cn1cc(Cl)c2ccc(NC(=O)OC3CCCC3)cc21
Cavia porcellus [1]
  Kb: 718 pM

## COc1cc(C(=O)NS(=O)(=O)c2ccccc2C)ccc1Cn1cc(CCC(=O)N2CCCC2)c2ccc(C(=O)NCC3CCCC3)cc21
Cavia porcellus [2]
  Protection: 49%

## COc1cc(C(=O)O)ccc1Cn1ccc2ccc(C(=O)NCC3CCCC3)cc21
Cavia porcellus [3]
  Inhibition: 45%

## COc1cc(C(=O)O)ccc1Cc1c[nH]c2ccc(NC(=O)OC3CCCC3)cc12
[4]
  pKB: 7.32

## COc1cc(C(=O)O)ccc1Cn1ccc2ccc(NC(=O)OC3CCCC3)cc21
Cavia porcellus [5]
  Inhibition: 61%
Cavia porcellus [1]
  Kb: 15700 pM

## CCN(CC)C(=O)CCn1cc(Cc2ccc(C(=O)NS(=O)(=O)c3ccccc3C)cc2OC)c2cc(C(=O)NCC3CCCC3)ccc21
Cavia porcellus [6]
  Ki: 430 pM

## COc1cc(C(=O)NS(=O)(=O)c2ccccc2)ccc1Cn1c2c(c3ccc(NC(=O)CC4CCCC4)cc31)CCCC2
Cavia porcellus [1]
  Kb: 7730 pM

## COc1cc(C(=O)NS(=O)(=O)c2ccccc2C)ccc1Cc1cn(C)c2ccc(C(=O)NCC3CCCC3)cc12
Cavia porcellus [6]
  Ki: 3210 pM
Cavia porcellus [7]
  Inhibition: 36%
Cavia porcellus [1]
  Kb: 4280 pM

## COc1cc(C(=O)O)ccc1Cc1cn(C)c2ccc(NC(=O)OC3CCCC3)cc12
[4]
  pKB: 7.84

## COc1cc(C(=O)NS(=O)(=O)c2ccccc2)ccc1Cc1cn(C)c2ccc(NC(=O)OC3CCCC3)cc12
[4]
  pKB: 9.69

## CCN(CC)C(=O)/C=C/c1cn(Cc2ccc(C(=O)NS(=O)(=O)c3ccccc3C)cc2OC)c2cc(C(=O)NCC3CCCC3)ccc12
Cavia porcellus [6]
  Ki: 4900 pM

## COc1cc(C(=O)NS(=O)(=O)c2ccccc2C)ccc1Cc1cn(C)c2ccc(NC(=O)CC3CCCC3)cc12
Cavia porcellus [6]
  Ki: 300 pM
Cavia porcellus [1]
  Kb: 245 pM

## COc1cc(C(=O)NS(=O)(=O)c2ccccc2)ccc1Cn1ccc2ccc(C(=O)NCC3CCCC3)cc21
Cavia porcellus [8]
  Ki: 86800 pM
Cavia porcellus [9]
  Inhibition: 46%
Cavia porcellus [1]
  Kb: 14200 pM

## COc1cc(C(=O)O)ccc1Cn1ccc2ccc(C(=O)OCC3CCCC3)cc21
Cavia porcellus [10]
  Inhibition: 74%
Cavia porcellus [3]
  Inhibition: 10%

## CCCn1cc(Cc2ccc(C(=O)O)cc2OC)c2cc(NC(=O)OC3CCCC3)ccc21
[4]
  pKB: 7.72

## COc1cc(C(=O)NS(=O)(=O)c2ccccc2C)ccc1Cn1cc(CCC(=O)N2CCC(C)(C)CC2)c2ccc(C(=O)NCC3CCCC3)cc21
Cavia porcellus [1]
  Kb: 4450 pM

## COc1cc(C(=O)O)ccc1Cc1cn(C2CCCC2)c2ccc(NC(=O)OC3CCCC3)cc12
[4]
  pKB: 7.67

## CNC(=O)CCc1cn(Cc2ccc(C(=O)NS(=O)(=O)c3ccccc3)cc2OC)c2cc(NC(=O)CC3CCCC3)ccc12
Cavia porcellus [1]
  Kb: 19.7 pM
Cavia porcellus [11]
  Protection: 74%

## COc1cc(C(=O)NS(=O)(=O)c2ccccc2C)ccc1Cn1ccc2ccc(NC(=O)CC3CCCC3)cc21
Cavia porcellus [12]
  Protection: 40%
Cavia porcellus [1]
  Kb: 106 pM

## COc1cc(C(=O)NS(=O)(=O)c2ccccc2)ccc1Cn1ccc2ccc(NC(=O)CC3CCCC3)cc21
Cavia porcellus [13]
  Protection: 43%
Cavia porcellus [1]
  Kb: 243 pM

## CCCC(=O)c1cn(Cc2ccc(C(=O)NS(=O)(=O)c3ccccc3)cc2OC)c2cc(NC(=O)CC3CCCC3)ccc12
Cavia porcellus [1]
  Kb: 496 pM

## COc1cc(C(=O)O)ccc1Cn1cc(C)c2ccc(NC(=O)CC3CCCC3)cc21
Cavia porcellus [5]
  Inhibition: 59%

## COC(=O)CCc1cn(Cc2ccc(C(=O)NS(=O)(=O)c3ccccc3)cc2OC)c2cc(NC(=O)CC3CCCC3)ccc12
Cavia porcellus [1]
  Kb: 273 pM
Cavia porcellus [11]
  Protection: 63%

## COc1cc(C(=O)O)ccc1Cn1cc(C)c2ccc(C(=O)NCC3CCCC3)cc21
Cavia porcellus [14]
  NS: not statistically significant

## COc1cc(C(=O)NS(=O)(=O)c2ccccc2)ccc1Cn1cc(CCC(=O)O)c2ccc(NC(=O)CC3CCCC3)cc21
Cavia porcellus [1]
  Kb: 73.1 pM
Cavia porcellus [11]
  Protection: 35%

## CCCn1cc(Cc2ccc(C(=O)NS(=O)(=O)c3ccccc3)cc2OC)c2cc(NC(=O)OC3CCCC3)ccc21
[4]
  pKB: 8.44

## CCCCOC(=O)Nc1ccc2c(Cl)cn(Cc3ccc(C(=O)O)cc3OC)c2c1
Cavia porcellus [15]
  Inhibition: 52%
Cavia porcellus [1]
  Kb: 92700 pM
